One experiment concerns Rattus norvegicus. The experiment is described as follows: Antihypertensive activity expressed as maximal change in systolic blood pressure (SBP) from pretreatment levels at either 1.5 or 4 hr after dosing. It is filed as functional, Artery. In outline: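 Male spontaneously hypertensive rats (Okamoto-Aoki, ~300-400 g), fasted at least 16 h, given a single oral 50 mg/kg dose by stomach tube; groups of four, with vehicle-only controls. Systolic pressure taken indirectly by tail plethysmography after 10 min warming at 38 °C, before dosing and at 1.5 and 4 h after. Reported as X ± SE.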

The species entered for a further experiment is Oryctolagus cuniculus. The experiment is described as follows: The vascular smooth muscle relaxant activity was expressed as percent relaxation of the developed isometric tension in potassium depolarized rabbit aortic smooth muscle. It is filed as functional, Aorta. In outline: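 Transverse thoracic aorta strips from female New Zealand albino rabbits in Krebs solution (95% O2/5% CO2, 37 °C), held at 4 g isometric tension and equilibrated 90 min. Strips were primed with high-K+ (100 mM) solution plus 2.5 mM CaCl2, rinsed, then recontracted. After 20 min of sustained contraction, drug was added at 10⁻⁵ M final. Tension 20 min later was compared with pre-drug tension and given as % relaxation.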

In the case of `COc1cccc(OC)c1CN1CC2CCCN2c2ccccc21` (centres undefined), in the experiment with Rattus norvegicus, the “Max SBP” value is recorded as -5 mmHg. Besides, the Vascular relaxation in the experiment listed under Oryctolagus cuniculus was found to be 13%.

On to `COc1cccc(OC)c1CN1C(=O)C2CCCN2c2ccccc21` (centres undefined), for which, in the experiment on Rattus norvegicus, the “Max SBP” value was -19 mmHg. Besides, the Vascular relaxation in the experiment filed under Oryctolagus cuniculus is 30%.

Regarding `COc1cccc(OC)c1CN1CC2CCCN2c2ncccc21` (centres undefined), in the experiment on Rattus norvegicus, the “Max SBP” value is -6 mmHg. Also, the Vascular relaxation in the experiment listed under Oryctolagus cuniculus stood at 54%.

With `c1ccc2c(c1)NCC1CCCN21` (centres undefined), the “Max SBP” value with Rattus norvegicus is -17 mmHg. The compound further had a Vascular relaxation in the experiment listed under Oryctolagus cuniculus of 0%.

Regarding `O=C1C2CCCN2c2ccccc2N1Cc1ccccc1` (centres undefined), in the experiment on Rattus norvegicus, the “Max SBP” value is -4 mmHg.

As for `O=C1C2CCCN2c2ncccc2N1Cc1ccccc1` (centres undefined), the “Max SBP” value in the experiment on Rattus norvegicus is -39 mmHg. Moreover, the Vascular relaxation in the experiment listed under Oryctolagus cuniculus is on record as 0%.

For the compound `CN(C)CCN1C(=O)C2CCCN2c2ncccc21` (centres undefined), the “Max SBP” value with Rattus norvegicus was -22 mmHg. The same compound displayed a Vascular relaxation in the experiment filed under Oryctolagus cuniculus of 0%.

For the compound `COc1cccc(OC)c1C(=O)N1CC2CCCN2c2ccccc21` (centres undefined), the “Max SBP” value with Rattus norvegicus is reported as -13 mmHg. The compound further returned a Vascular relaxation in the experiment listed under Oryctolagus cuniculus of 6%.

With `O=C1Nc2ccccc2N2CCCC12` (centres undefined), the “Max SBP” value in the experiment with Rattus norvegicus is listed as -26 mmHg. The compound also displayed a Vascular relaxation in the experiment filed under Oryctolagus cuniculus of 0%.

Regarding `O=C1C2CCCN2c2ncccc2N1Cc1ccncc1` (centres undefined), in the experiment on Rattus norvegicus, the “Max SBP” value is -38 mmHg. The compound further displayed a Vascular relaxation in the experiment filed under Oryctolagus cuniculus of 0%.

In the case of `COc1cccc(OC)c1CN1C(=O)C2CCCN2c2ncccc21` (centres undefined), the “Max SBP” value with Rattus norvegicus is listed as -18 mmHg. In addition, the Vascular relaxation in the experiment filed under Oryctolagus cuniculus is listed as 5%.

Take `O=C1C2CCCN2c2ccccc2N1Cc1ccncc1` (centres undefined): in the experiment on Rattus norvegicus, the “Max SBP” value is given as -2 mmHg.

As to `COC(=O)C1=C(C)NC(C)=C(C(=O)OC)C1c1ccccc1[N+](=O)[O-]` [NIFEDIPINE], the “Max SBP” value in the experiment with Rattus norvegicus is -68 mmHg. Besides, the Vascular relaxation in the experiment listed under Oryctolagus cuniculus was 75%.
